The source made the active and inactive calls. No cut-off for these calls is given here.
What was measured:
[1] = system: Rattus norvegicus; assay: Antiinflammatory activity against carrageenan-induced edema in Sprague-Dawley rat assessed as right hind paw volume at 10 mg/kg, po administered 4 hrs post challenge measured after 60 mins; type: functional
Summary of the method: (§1)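 Rats received intraplantar carrageenan. Right hind paw volume was measured 4 h after the carrageenan injection and compared with saline/carrageenan-treated controls. Oral dosing in CMC vehicle; volume recorded at 60 min after treatment.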

[2] = system: Rattus norvegicus; assay: Antiinflammatory activity against carrageenan-induced paw edema in Sprague-Dawley rat assessed as paw weight at 10 mg/kg, po administered 4 hrs post challenge measured after 60 mins (reference value: 61.5+/-3.4 g); type: functional
[3] = system: Rattus norvegicus; assay: Antiinflammatory activity against carrageenan-induced paw edema in Sprague-Dawley rat assessed as paw weight at 10 mg/kg, po administered 4 hrs post challenge measured after 30 mins (reference value: 61.5+/-3.4 g); type: functional
[4] = system: Rattus norvegicus; assay: Antiinflammatory activity against carrageenan-induced paw edema in Sprague-Dawley rat assessed as paw weight at 10 mg/kg, po administered 4 hrs post challenge measured after 120 mins (reference value: 61.5+/-3.4 g); type: functional
[5] = system: Rattus norvegicus; assay: Antiinflammatory activity against carrageenan-induced paw edema in Sprague-Dawley rat assessed as paw weight at 40 mg/kg, po administered 4 hrs post challenge measured after 120 mins (reference value: 61.3+/-3.0 g); type: functional
[6] = target: T1, Prostaglandin G/H synthase 1 (Mus musculus, UniProt P22437); assay: Inhibition of COX-1-mediated PGE2 production in arachidonic acid-stimulated mouse J774 cells incubated for 15 mins prior to arachidonic acid-challenge by radioimmunoassay; type: cell-based
T1 sequence (P22437 whole entry): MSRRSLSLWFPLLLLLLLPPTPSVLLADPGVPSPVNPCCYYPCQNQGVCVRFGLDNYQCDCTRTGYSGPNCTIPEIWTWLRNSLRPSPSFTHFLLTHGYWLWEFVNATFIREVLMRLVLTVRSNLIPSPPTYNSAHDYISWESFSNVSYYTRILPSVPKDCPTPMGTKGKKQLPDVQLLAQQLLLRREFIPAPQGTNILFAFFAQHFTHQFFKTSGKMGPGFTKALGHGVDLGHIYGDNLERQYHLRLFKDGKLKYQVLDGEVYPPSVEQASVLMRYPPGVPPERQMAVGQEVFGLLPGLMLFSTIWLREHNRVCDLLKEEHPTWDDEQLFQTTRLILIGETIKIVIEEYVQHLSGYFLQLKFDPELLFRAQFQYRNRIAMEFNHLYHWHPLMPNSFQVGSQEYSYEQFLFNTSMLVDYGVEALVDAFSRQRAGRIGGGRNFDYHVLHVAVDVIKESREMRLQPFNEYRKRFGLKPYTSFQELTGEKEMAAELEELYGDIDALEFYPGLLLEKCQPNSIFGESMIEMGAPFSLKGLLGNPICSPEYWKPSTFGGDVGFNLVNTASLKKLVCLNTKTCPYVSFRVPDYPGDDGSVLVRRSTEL
Summary of the method: (§2)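 J774 murine macrophages grown in DMEM with 10% FBS and allowed to adhere for 2 h at 37 °C. Cells were pretreated with compound at 10 μM for 15 min, then given 15 μM arachidonic acid for 30 min at 37 °C. Where inhibition exceeded 50%, 0.01–1 μM was also tested. Supernatant PGE2 was measured by RIA as % inhibition versus control, in triplicate wells over three experiments. IC50 came from a sigmoidal variable-slope fit.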

[7] = system: J774; assay: Selectivity ratio of IC50 for COX1 in mouse J774 cells to IC50 for COX2 in mouse J774 cells; type: cell-based
Summary of the method: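 Ratio of J774 IC50s, COX-1 over COX-2. For COX-1, cells were pretreated with compound for 15 min, then given 15 μM arachidonic acid for 30 min at 37 °C. For COX-2, cells received E. coli LPS 10 μg/mL for 24 h with compound at 0.01–10 μM. PGE2 was measured by RIA in triplicate wells over three experiments. IC50 came from a sigmoidal fit.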

[8] = system: Mus musculus; assay: Analgesic activity in Swiss albino mouse abdominal constriction model assessed as reduction in acetic acid-induced writhing response for 10 mins at 20 to 40 mg/kg, po administered 30 mins prior to acetic acid-challenge measured after 5 mins relative to vehicle-treated control; type: functional, organism-based; conditions: Abdomen
Summary of the method: (§3)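 Male Swiss albino mice (23−25 g); 0.6% acetic acid (10 mL/kg) injected ip. Stretching movements counted for 10 min, starting 5 min after administration. Oral doses in carboxymethylcellulose (CMC) vehicle, compared with vehicle-treated mice.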

[9] = system: Rattus norvegicus; assay: Antiinflammatory activity against carrageenan-induced paw edema in Sprague-Dawley rat assessed as paw weight at 20 mg/kg, po administered 4 hrs post challenge measured after 120 mins (reference value: 62.6+/-3.1 g); type: functional
[10] = system: Rattus norvegicus; assay: Antiinflammatory activity against carrageenan-induced paw edema in Sprague-Dawley rat assessed as paw weight at 20 mg/kg, po administered 4 hrs post challenge measured after 60 mins (reference value: 62.6+/-3.1 g); type: functional
[11] = target: T2, Prostaglandin G/H synthase 1 (Mus musculus) (UniProt P22437); assay: Inhibition of COX-1-mediated PGE2 production in arachidonic acid-stimulated mouse J774 cells at 10 uM incubated for 15 mins prior to arachidonic acid-challenge by radioimmunoassay; type: cell-based
T2 sequence (whole entry): T1 sequence (P22437 whole entry)
Summary of the method: as §2, with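 “h” for “h at 37 °C. Cells were pretreated with compound at 10 μM for 15 min, then given 15 μM arachidonic acid for 30 min”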

[12] = system: Rattus norvegicus; assay: Antiinflammatory activity against carrageenan-induced paw edema in Sprague-Dawley rat assessed as paw weight at 40 mg/kg, po administered 4 hrs post challenge measured after 30 mins (reference value: 61.3+/-3.0 g); type: functional
[13] = system: Rattus norvegicus; assay: Antiinflammatory activity against carrageenan-induced paw edema in Sprague-Dawley rat assessed as paw weight at 40 mg/kg, po administered 4 hrs post challenge measured after 60 mins (reference value: 61.3+/-3.0 g); type: functional
[14] = system: Rattus norvegicus; assay: Antiinflammatory activity against carrageenan-induced paw edema in Sprague-Dawley rat assessed as paw weight at 20 mg/kg, po administered 4 hrs post challenge measured after 30 mins (reference value: 62.6+/-3.1 g); type: functional
[15] = system: Aorta; assay: Vasorelaxation activity against KCl-induced contraction in isolated Wistar rat thoracic endothelium-denulated aortic rings; type: functional, tissue-based
Summary of the method: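 Endothelium-denuded thoracic aortic rings from male Wistar rats (250−350 g); denudation confirmed by <10% relaxation to 10 μM ACh. Rings precontracted with 30 mM KCl; compound added at 3-fold increasing concentrations, 1 nM to 10 μM. Isometric tension recorded. Emax given as % of KCl tone; pIC50 derived. Mean ± standard error of 6−10 experiments; repeated with 1 μM ODQ.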

[16] = target: T3, Prostaglandin G/H synthase 2 (Homo sapiens, UniProt P35354); assay: Inhibition of COX2-mediated PGE2 production in LPS-induced human whole blood after 60 mins by radioimmunoassay
T3 sequence (P35354 whole entry): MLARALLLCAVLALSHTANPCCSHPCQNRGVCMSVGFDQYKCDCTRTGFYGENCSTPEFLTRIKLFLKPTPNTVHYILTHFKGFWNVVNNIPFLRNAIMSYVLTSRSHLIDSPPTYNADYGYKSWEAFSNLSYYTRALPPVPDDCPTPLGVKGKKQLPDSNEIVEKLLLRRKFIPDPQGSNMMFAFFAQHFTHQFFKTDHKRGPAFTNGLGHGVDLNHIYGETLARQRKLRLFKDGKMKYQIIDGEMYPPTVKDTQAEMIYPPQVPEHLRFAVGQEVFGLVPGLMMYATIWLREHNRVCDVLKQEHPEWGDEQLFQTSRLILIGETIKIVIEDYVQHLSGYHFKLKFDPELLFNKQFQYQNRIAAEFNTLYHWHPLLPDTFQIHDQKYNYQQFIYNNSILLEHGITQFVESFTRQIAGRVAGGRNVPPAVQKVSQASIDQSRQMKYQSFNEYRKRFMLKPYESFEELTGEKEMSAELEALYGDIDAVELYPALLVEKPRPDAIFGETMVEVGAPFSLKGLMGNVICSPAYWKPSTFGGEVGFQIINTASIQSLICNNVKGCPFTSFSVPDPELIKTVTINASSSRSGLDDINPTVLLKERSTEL

[17] = system: Mus musculus; assay: Analgesic activity in Swiss albino mouse abdominal constriction model assessed as reduction in acetic acid-induced writhing response for 10 mins at 40 mg/kg, po administered 30 mins prior to acetic acid-challenge measured after 5 mins relative to vehicle-treated control; type: functional, Abdomen; set-up: scale not given: the % may be the effect or the level left; summary of the method: as §3
[18] = system: Rattus norvegicus; assay: Antiinflammatory activity against carrageenan-induced edema in Sprague-Dawley rat assessed as right hind paw volume at 20 mg/kg, po administered 4 hrs post challenge measured after 60 mins; type: functional; summary of the method: as §1
[19] = system: Rattus norvegicus; assay: Antiinflammatory activity against carrageenan-induced paw edema in Sprague-Dawley rat assessed as paw weight at 40 mg/kg, po administered 4 hrs post challenge measured after 30 mins (reference value: 29.8+/-3.1 g); type: functional
[20] = target: Prostaglandin G/H synthase 1 (Homo sapiens, UniProt P23219); assay: Inhibition of platelet COX1-mediated TXB2 production in LPS-induced human whole blood after 60 mins by radioimmunoassay; type: tissue-based
[21] = system: Rattus norvegicus; assay: Antiinflammatory activity against carrageenan-induced paw edema in Sprague-Dawley rat assessed as paw weight at 20 mg/kg, po administered 4 hrs post challenge measured after 60 mins (reference value: 32.6+/-2.7 g); type: functional
[22] = system: Rattus norvegicus; assay: Antiinflammatory activity against carrageenan-induced paw edema in Sprague-Dawley rat assessed as paw weight at 100 mg/kg, po administered 4 hrs post challenge measured after 30 mins (reference value: 31.9+/-3.0 g); type: functional
[23] = system: Rattus norvegicus; assay: Antiinflammatory activity against carrageenan-induced paw edema in Sprague-Dawley rat assessed as paw weight at 100 mg/kg, po administered 4 hrs post challenge measured after 60 mins (reference value: 31.9+/-3.0 g); type: functional
[24] = system: Rattus norvegicus; assay: Antiinflammatory activity against carrageenan-induced paw edema in Sprague-Dawley rat assessed as paw weight at 20 mg/kg, po administered 4 hrs post challenge measured after 30 mins (reference value: 32.6+/-2.7 g); type: functional
[25] = system: Rattus norvegicus; assay: Antiinflammatory activity against carrageenan-induced edema in Sprague-Dawley rat assessed as right hind paw volume at 100 mg/kg, po administered 4 hrs post challenge measured after 60 mins; type: functional; summary of the method: as §1
[26] = system: Rattus norvegicus; assay: Antiinflammatory activity against carrageenan-induced paw edema in Sprague-Dawley rat assessed as paw weight at 40 mg/kg, po administered 4 hrs post challenge measured after 60 mins (reference value: 29.8+/-3.1 g); type: functional
[27] = system: Rattus norvegicus; assay: Antiinflammatory activity against carrageenan-induced edema in Sprague-Dawley rat assessed as right hind paw volume at 40 mg/kg, po administered 4 hrs post challenge measured after 60 mins; type: functional; summary of the method: as §1
[28] = system: Aorta; assay: Vasorelaxation activity against KCl-induced contraction in isolated Wistar rat thoracic endothelium-denulated aortic rings in the presence of guanylate cyclase inhibitor ODQ; type: functional, tissue-based
Summary of the method: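 Thoracic aortic rings from male Wistar rats (250–350 g), endothelium removed by rubbing; rings relaxing ≥10% to ACh 10 μM on KCl 30 mM tone were discarded. ODQ 1 μM was incubated, then rings were contracted with KCl 30 mM and given 3-fold increasing concentrations of 1 nM–10 μM.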

[29] = system: Mus musculus; assay: Analgesic activity in Swiss albino mouse abdominal constriction model assessed as reduction in acetic acid-induced writhing response at 30 mg/kg, po administered 30 mins prior to acetic acid-challenge measured after 5 mins relative to vehicle-treated control; type: functional, Abdomen; set-up: scale not given: the % may be the effect or the level left; summary of the method: as §3
[30] = system: Rattus norvegicus; assay: Antiinflammatory activity against carrageenan-induced paw edema in Sprague-Dawley rat assessed as paw weight at 30 mg/kg, po administered 4 hrs post challenge measured after 60 mins (reference value: 31.8+/-2.5 g); type: functional
[31] = system: Rattus norvegicus; assay: Antiinflammatory activity against carrageenan-induced paw edema in Sprague-Dawley rat assessed as paw weight at 30 mg/kg, po administered 4 hrs post challenge measured after 30 mins (reference value: 31.8+/-2.5 g); type: functional
[32] = system: Rattus norvegicus; assay: Antiinflammatory activity against carrageenan-induced edema in Sprague-Dawley rat assessed as right hind paw volume at 30 mg/kg, po administered 4 hrs post challenge measured after 60 mins; type: functional; summary of the method: as §1
[33] = system: Rattus norvegicus; assay: Antiinflammatory activity against carrageenan-induced paw edema in Sprague-Dawley rat assessed as paw weight at 30 mg/kg, po administered 4 hrs post challenge measured after 120 mins (reference value: 31.8+/-2.5 g); type: functional
[34] = system: Rattus norvegicus; assay: Analgesic activity in Sprague-Dawley rat assessed as reduction in carrageenan-induced paw hyperalgesia at 30 mg/kg, po administered 4 hrs post challenge measured after 30 mins relative to vehicle-treated control; set-up: scale not given: the % may be the effect or the level left

Chain of Prostaglandin G/H synthase 1 (Homo sapiens, UniProt P23219) (P23219 whole entry): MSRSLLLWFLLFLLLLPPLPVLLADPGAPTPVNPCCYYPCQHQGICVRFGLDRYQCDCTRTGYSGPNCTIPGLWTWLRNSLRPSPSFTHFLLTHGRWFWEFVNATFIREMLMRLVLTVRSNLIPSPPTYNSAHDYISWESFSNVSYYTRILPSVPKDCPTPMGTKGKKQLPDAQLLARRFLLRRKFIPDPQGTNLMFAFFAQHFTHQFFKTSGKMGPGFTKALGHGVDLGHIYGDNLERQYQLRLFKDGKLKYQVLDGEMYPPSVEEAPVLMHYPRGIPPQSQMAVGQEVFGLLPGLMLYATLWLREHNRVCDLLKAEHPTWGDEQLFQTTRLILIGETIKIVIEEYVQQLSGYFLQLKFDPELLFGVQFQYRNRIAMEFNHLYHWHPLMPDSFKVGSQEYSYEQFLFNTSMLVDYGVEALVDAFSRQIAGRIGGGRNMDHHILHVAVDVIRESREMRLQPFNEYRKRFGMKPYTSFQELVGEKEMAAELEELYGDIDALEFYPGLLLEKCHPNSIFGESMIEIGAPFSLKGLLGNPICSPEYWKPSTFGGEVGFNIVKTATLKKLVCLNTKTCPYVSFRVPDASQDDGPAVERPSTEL

## Cc1ccc(-c2cc(C(F)(F)F)nn2-c2ccc(S(N)(=O)=O)cc2)cc1 [CELECOXIB]
[1]
  Activity: 1.36 mL
[2]
  Activity: 57.1 g
[3]
  Activity: 54.3 g
[4]
  Activity: 54.9 g

## Cc1c(CC(=O)OCCCO)cc(-c2ccc(S(C)(=O)=O)cc2)n1-c1cccc(F)c1
[5]
  Activity: 44.4 g
[6]
  IC50: > 10 µM
[7]
  Ratio IC50: > 435
[8]
  Activity: inactive
[9]
  Activity: 36.4 g
[10]
  Activity: 45.8 g
[11]
  inhibition: 0%
[12]
  Activity: 43.1 g
[13]
  Activity: 48.8 g
[14]
  Activity: 41.2 g

## Cc1c(CC(=O)OCCO[N+](=O)[O-])cc(-c2ccc(S(C)(=O)=O)cc2)n1-c1cccc(F)c1
[15]
  IC50: 0.331 µM
[16]
  IC50: 3.2 µM
[17]
  Activity: 70%
[18]
  Activity: 2.52 mL
[6]
  IC50: > 10 µM
[7]
  Ratio IC50: > 526
[19]
  Activity: 54.1 g
[20]
  IC50: 9.6 µM
[21]
  Activity: 35.3 g
[22]
  Activity: 57.2 g
[23]
  Activity: 36.5 g
[24]
  Activity: 40.1 g
[25]
  Activity: 1.88 mL
[26]
  Activity: 38.7 g
[11]
  inhibition: 36%
[27]
  Activity: 2.17 mL
[28]
  Activity: inactive

## Cc1c(CC(=O)OCCO)cc(-c2ccc(S(C)(=O)=O)cc2)n1-c1cccc(F)c1
[16]
  IC50: 1.7 µM
[29]
  Activity: 70%
[6]
  IC50: > 10 µM
[7]
  Ratio IC50: > 118
[20]
  IC50: 12.2 µM
[30]
  Activity: 52.3 g
[31]
  Activity: 55.7 g
[32]
  Activity: 2.51 mL
[11]
  inhibition: 33%
[33]
  Activity: 39.3 g
[34]
  Activity: 80%
